A selection: hits, their analogues and other compounds. The true share with any hit is near 5.5%.
STAT1 blocker: STAT1 signaling inhibitors, primary screen, cell-based, HTS, luciferase reporter; NIH 3T3 STAT1-luciferase reporter, IFN-gamma, luminescence; inhibition, % at 5.5 µM; actives 0.35% (n = 200,000); AID 920, 2007;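 active = inhibition above a set limit, the mean inhibition across all tested compounds plus 3 SD, cut at about 34% in these data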;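 also: 0% = IFN-gamma with DMSO and 100% = IFN-gamma with 300 µM nifuroxazide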
Cl transport mod: KCC2 cotransporter modulators, thallium flux, primary screen, cell-based, HEK293 KCC2, FluoZin-2 fluorescence, MLSMR | Solute carrier family 12 member 5 (Homo sapiens), Q9H2X9 | KCC2 cells, thallium flux FluoZin-2 fluorescence | B-score of Tl+ flux slope (higher = more flux/activation; lower = inhibition) at 10 µM | actives 2.2% (n = 190,000) | AID 1456, 2008;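 active = thallium flux slope and its plate-corrected score both differing from the plate sample mean at a set confidence after two filtering rounds, in either direction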;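 also: slope of fluorescence scaled to starting intensity during 10 to 20 s after thallium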
HSV augment: enhancers of HSV replication in host cells, fold increase, host cell viability; HSV replication augmentation in cells; maximum fold increase; actives 0.005% (n = 220,000); in the data active = maximum fold increase above about 1.5; inconclusive = no clear call, values can overlap the other calls; tested in PC3 cells
STAT3 activator: IL-6 driven STAT3 reporter potentiators, primary screen, U3A cells, luciferase, luminescence, MLSCN library | IL-6 STAT3-luciferase reporter; 100% = signal with IL-6 EC80 alone | activation (% of control), % at 5.6 µM | actives 0.91% (n = 190,000);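 active = activation above the screen-wide mean of compound activation plus 3 SD, cut at about 130% in these data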;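 also: 0% = background luminescence of wells with medium and substrate only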
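system = STAT3-luciferase reporter U3A cells | reagent = IL-6 stimulus at 33 ng/mL final | timing = 1 h compound pre-exposure, 6 h IL-6 stimulation, 37 °C | measured by = luminescence | evaluation = % activation versus median of IL-6-stimulated wells | control set = IL-6-only wells as 100% reference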
STAT3 inh: IL-6 driven STAT3 reporter inhibitors, primary screen, U3A cells, luciferase, luminescence, MLSCN library | IL-6 STAT3-luciferase reporter; host cell line lacks STAT1 | inhibition, % at 5.5 µM | actives 0.89% (n = 190,000);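 active = inhibition above the mean inhibition across all screened compounds plus 3 SD, cut at about 44% in these data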;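 also: 0% = DMSO only wells and 100% = 100 µM nifuroxazide control wells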
STAT1 act: STAT1 signaling activators, primary screen, cell-based, HTS, luciferase reporter. actives 2.6% (n = 200,000). NIH 3T3 STAT1-luciferase reporter, IFN-gamma, luminescence; 100% = IFN-gamma alone, no compound. activation (% of control), % at 5.5 µM;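 active = activation above the screen-wide mean activation plus 3 SD, cut at about 130% in these data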;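 also: raw ratio to IFN-gamma control signal so 100% means no change and 0% no light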
KCC2 sec1: KCC2 modulators in sodium-free buffer, confirmation, cell-based, HEK293 KCC2, thallium flux, secondary assay; FluoZin2 fluorescence; stronger effect = higher value; normalised thallium flux (F/F0 slope) at 10 µM; shares compounds with Cl transport mod; AID 1713, 2009; actives 15% (n = 3,700);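 active = thallium flux slope above the same plate's solvent-only control mean plus 3 SD; inconclusive = the two replicate wells disagree; inactive = no significant difference from solvent-only control wells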
KCC2 bumet counter: thallium flux persisting under bumetanide in KCC2 cells, confirmation, counter-screen for KCC2 modulator project, cell-based, HEK293 KCC2, FluoZin2, secondary assay 3 | shares compounds with Cl transport mod | HEK293-KCC2 + bumetanide/ouabain; stronger effect = higher value | normalized thallium flux at 10 µM | actives 49% (n = 3,700) | AID 1714, 2009;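 active = thallium entry rate above the same plate's blocked-transporter control wells by more than 3 SD; inconclusive = the two repeat wells disagree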;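 also: raw slope of fluorescence over initial fluorescence between 10 and 20 s after thallium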
KCC2 secondary2: KCC2 modulators without ouabain present, confirmation, cell-based, HEK293 KCC2, thallium flux, FluoZin2, secondary assay 2 | shares compounds with Cl transport mod | thallium flux FluoZin2 fluorescence; actives lie on both sides; F/F0 rise rate, 10–20 s post-thallium | normalized thallium flux at 10 µM | actives 23% (n = 3,700) | AID 1715, 2009;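 active = thallium flux slope more than 3 SD above or below the plate's solvent-only control mean, mostly below; inconclusive = the two repeat wells disagreed; inactive = no significant shift from solvent-only controls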;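 also: raw slope with 0.1% DMSO as baseline and bumetanide as block control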
HEK counter1: thallium flux modulation in parental HEK cells, confirmation, counter-screen for KCC2 modulator project, cell-based, counterscreen 1; HEK293 parental cells, thallium flux FluoZin2, ouabain; baseline-ratio fluorescence slope, 10–20 s after thallium; actives 46% (n = 3,700); shares compounds with Cl transport mod; AID 1716, 2009; thallium flux rate (normalised fluorescence) at 10 µM;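 active = thallium flux rate significantly above the same plate's solvent-only control wells, beyond their mean plus 3 SD; inconclusive = the two replicate wells gave conflicting results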
KCC2 ouabain: KCC2 inhibitors and activators, ouabain retest, confirmation, HEK-KCC2 cells. shares compounds with Cl transport mod. HEK293-KCC2, thallium flux FluoZin2 fluorescence; bidirectional: low = inhibitor, high = activator. raw Tl+ flux slope (below DMSO = inhibition, above = activation) at 10 µM. actives 48% (n = 3,700);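 active = thallium flux slope beyond 3 SD from same-plate DMSO control mean in most replicates, usually higher, sometimes lower; inconclusive = repeat tests gave conflicting results; inactive = no significant difference from controls in most replicates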;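 also: slope of initial-normalized fluorescence between seconds 10 and 20 after thallium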
HEK293 Tl flux2: native HEK Tl+ uptake effects, second counter-screen – HEK cells, counterscreen 2, counter-screen for KCC2 modulator project, confirmation. thallium flux slope at 10 µM. HEK293 parental, thallium flux FluoZin-2 fluorescence slope. actives 33% (n = 3,700). AID 1718, 2009. shares compounds with Cl transport mod;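 active = thallium flux slope above the same plate's solvent-control mean plus 3 SD in both duplicate wells; inconclusive = duplicate wells that disagreed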;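 also: run without ouabain in cells lacking the KCC2 cotransporter; slope of fluorescence scaled to its starting value between 10 and 20 s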
The depositor's hits bear a star; i = inactive; ? = inconclusive; . = no result shown.

SMILES	STAT1 blocker	Cl transport mod	HSV augment	STAT3 activator	STAT3 inh	STAT1 act	KCC2 sec1	KCC2 bumet counter	KCC2 secondary2	HEK counter1	KCC2 ouabain	HEK293 Tl flux2
CCC(=O)Nc1nc(-c2ccccc2)ns1	-17	2.5*	i	108	-7	115	0.0073	0.0045	0.032	0.0074	0.019	0.01
CC(=O)CSc1nc2ccccc2s1	-4	1.3	i	118	-22	104	.	.	.	.	.	.
O=C(NCc1ccc2c(c1)OCO2)c1ccc(COc2cc(Cl)ccc2Cl)o1	3	-5.7*	i	96	4	95	0.0077	0.0043	0.023*	0.0069	0.015*	0.0095
O=c1[nH]c(CSc2nc(-c3ccccc3)cs2)nc2ccccc12	3	-0.21	i	93	11	98	.	.	.	.	.	.
S=c1[nH]nc(-c2ccc3ccccc3n2)n1-c1ccccc1Cl	11	6*	i	107	-6	90	0.011	0.026*	0.033	0.013*	0.025	0.01
COc1ccc(NC(=O)c2cc3c(=O)n4ccccc4nc3n2C)cc1OC	-8	0.12	i	80	26	106	.	.	.	.	.	.
N#Cc1nc(Cc2cccc3ccccc23)oc1NCCN1CCOCC1	6	-4.5*	i	96	5	94	0.0059	0.0047	0.023*	0.0069	?	0.01
NC(=O)N/N=C/c1c(Sc2nnnn2-c2ccccc2)nc2ccccn2c1=O	.	-0.6	i	.	.	.	.	.	.	.	.	.
CCN=C1NN=C(c2cc(C)n(CCc3ccccc3)c2C)CS1	-9	0.8	i	104	-4	108	.	.	.	.	.	.
Cn1c(CSc2nc3ccccc3s2)nc2ccccc21	-45	-4.4*	i	101	1	142*	0.0059	0.0049	0.024*	0.007	?	0.01
Cc1ccc(NC(=O)CCCSc2ccccc2)cc1S(=O)(=O)N1CCOCC1	1	-3*	i	100	2	99	0.018	0.0044	?	0.0068	0.016	0.01
CC(C)(C)c1csc(NNC(=O)c2ccc(Cl)cc2)n1	.	24*	i	.	.	.	0.01	0.03*	0.035	0.037*	0.032*	0.014*
Cc1csc2ncnc(N3CCN(C(=S)Nc4ccc(F)cc4F)CC3)c12	.	-1.4	i	.	.	.	.	.	.	.	.	.
O=C(Cn1cnc2ccccc2c1=O)c1ccccc1	-13	0.42	i	106	-4	115	.	.	.	.	.	.

Screening data from PubChem.
